Calls of active or inactive are those of the source. The rule behind the calls is not given here.
Legend:
A549 = experiment: Growth inhibition of human A549 cells after 48 hrs by sulforhodamine B assay; type: functional, cell-based; details: A549, 48 h
Procedure, shortened: (§1)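 NCI 60-line screen. Cells grown in RPMI 1640 with 5% FBS and 2 mM L-glutamine, seeded at 5000–40,000 cells/well, preincubated 24 h at 37 °C. Five 10-fold dilutions added, highest well concentration 10E-4 M. Incubated 48 h in 5% CO₂ at 100% humidity. Sulforhodamine B read-out by optical density; GI50 taken from dose-response curves versus control.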

RXF 393 = experiment: Growth inhibition of human RXF393 cells after 48 hrs by sulforhodamine B assay; type: functional; details: RXF 393, 48 h
Procedure, shortened: (§2)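 NCI 60-line screen. Cells grown in RPMI 1640 with 5% FBS and 2 mM L-glutamine, seeded at 5000-40,000 cells/well and preincubated 24 h at 37 °C. Compounds added at five 10-fold dilutions, highest well concentration 10E-4 M. Exposure 48 h in 5% CO2 at 100% humidity. Endpoint is sulforhodamine B with optical density read-out. GI50 is the concentration giving 50% growth inhibition versus control.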

HCT-116 = experiment: Growth inhibition of human HCT116 cells after 48 hrs by sulforhodamine B assay; type: functional; details: HCT-116, 48 h; procedure, shortened: as §1
[1] = Growth inhibition of human Hs 578T cells after 48 hrs by sulforhodamine B assay; type: functional; procedure, shortened: as §1
SF-268 = experiment: Antiproliferative activity against human SF268 cells assessed as growth at 100 uM after 48 hrs by alamar blue assay; type: functional; details: SF-268, 48 h, read-out: Activity
Procedure, shortened: (§3)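 Single-dose prescreen in a three-line NCI panel (NCI-H460, MCF7, SF-268). Cells were inoculated and preincubated on microtiter plates, then exposed to test agent at 100 μM for 48 h. Alamar blue end-point. Growth is expressed as percent of untreated control cells.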

NCI-H460 [2] = experiment: Antiproliferative activity against human NCI-H460 cells assessed as growth at 100 uM after 48 hrs by alamar blue assay; type: functional; details: NCI-H460, 48 h, read-out: Activity; procedure, shortened: as §3
U-251 = experiment: Growth inhibition of human U251 cells after 48 hrs by sulforhodamine B assay; type: functional; details: U-251, 48 h; procedure, shortened: as §2
CCRF-CEM = experiment: Growth inhibition of human CCRF-CEM cells after 48 hrs by sulforhodamine B assay; type: functional; procedure, shortened: as §1
MCF7 = experiment: Antiproliferative activity against human MCF7 cells assessed as growth at 100 uM after 48 hrs by alamar blue assay; type: functional; details: MCF7, 48 h, read-out: Activity; procedure, shortened: as §3
SK-MEL-5 = experiment: Growth inhibition of human SK-MEL-5 cells after 48 hrs by sulforhodamine B assay; type: functional; details: SK-MEL-5, 48 h; procedure, shortened: as §2
NCI-H460 [3] = experiment: Growth inhibition of human NCI-H460 cells after 48 hrs by sulforhodamine B assay; type: functional; details: NCI-H460, 48 h; procedure, shortened: as §1
SR = experiment: Growth inhibition of human SR cells after 48 hrs by sulforhodamine B assay; type: functional; procedure, shortened: as §2
IGROV-1 = experiment: Growth inhibition of human IGROV1 cells after 48 hrs by sulforhodamine B assay; type: functional; details: IGROV-1, 48 h; procedure, shortened: as §1
DU-145 = experiment: Growth inhibition of human DU145 cells after 48 hrs by sulforhodamine B assay; type: functional; details: DU-145, 48 h; procedure, shortened: as §1
NCI-H460 [4] = experiment: Cell cycle arrest in human NCI-H460 cells assessed as accumulation at G2/M phase at 1 uM after 24 hrs by propidium iodide staining-based flow cytometric analysis (reference value: 18.6 +/- 1.7%); type: functional
NCI-H460 [5] = experiment: Cell cycle arrest in human NCI-H460 cells assessed as accumulation at S phase at 10 uM after 24 hrs by propidium iodide staining-based flow cytometric analysis (reference value: 14.3 +/- 1.9%); type: functional
NCI-H460 [6] = experiment: Cell cycle arrest in human NCI-H460 cells assessed as accumulation at G2/M phase at 10 uM after 24 hrs by propidium iodide staining-based flow cytometric analysis (reference value: 18.6 +/- 1.7%); type: functional
NCI-H460 [7] = experiment: Cell cycle arrest in human NCI-H460 cells assessed as accumulation at S phase at 1 uM after 24 hrs by propidium iodide staining-based flow cytometric analysis (reference value: 14.3 +/- 1.9%); type: functional
NCI-H460 [8] = experiment: Induction of apoptosis in human NCI-H460 cells assessed as accumulation at sub-G1 phase at 5 uM after 24 hrs by propidium iodide staining-based flow cytometric analysis (reference value: 0.9 +/- 0.3%); type: functional
NCI-H460 [9] = experiment: Induction of apoptosis in human NCI-H460 cells assessed as accumulation at sub-G1 phase at 1 uM after 24 hrs by propidium iodide staining-based flow cytometric analysis (reference value: 0.9 +/- 0.3%); type: functional
NCI-H460 [10] = experiment: Cell cycle arrest in human NCI-H460 cells assessed as accumulation at G1 phase at 1 uM after 24 hrs by propidium iodide staining-based flow cytometric analysis (reference value: 66.2 +/- 2.1%); type: functional
NCI-H460 [11] = experiment: Induction of apoptosis in human NCI-H460 cells assessed as induction of caspase 8 activity after 24 hrs by Western blot analysis; type: functional, cell-based
Procedure, shortened: (§4)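 Treated H460 cells washed in cold PBS and lysed 30 min on ice in Tris-HCl pH 7.5/NP-40 buffer with protease and phosphatase inhibitors. Lysate spun at 12,000g. Protein measured by Bradford; 20 µg resolved on 10% SDS-PAGE and transferred to PVDF. Blocked with 5% milk, then primary antibody 2 h and secondary 30 min. Detected by ECL for PARP, procaspase-3 and procaspase-8.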

NCI-H460 [12] = experiment: Induction of apoptosis in human NCI-H460 cells assessed as induction of caspase 3 activity after 24 hrs by Western blot analysis; type: functional, cell-based; procedure, shortened: as §4
NCI-H460 [13] = experiment: Cell cycle arrest in human NCI-H460 cells assessed as accumulation at G2/M phase at 5 uM after 24 hrs by propidium iodide staining-based flow cytometric analysis (reference value: 18.6 +/- 1.7%); type: functional
Nucleic Acid [14] = experiment: Binding affinity to Escherichia coli pBR322 assessed as DNA unwinding at 1000 uM after 12 hrs by ethidium bromide staining-based agarose gel electrophoresis; type: nucleic-acid assay
Procedure, shortened: (§5)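 Negatively supercoiled pBR322 plasmid (400 ng) incubated with the test compound in TE buffer, pH 8.0, for 12 h at room temperature. Loading buffer contained sarkosyl, bromophenol blue and glycerol. Samples run on 1% agarose at 6 V/cm for 2.5 h in TAE, pH 8.5. Ethidium bromide stain, imaged under UV; unwinding read as reduced mobility of form I DNA.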

NCI-H460 [15] = experiment: Cell cycle arrest in human NCI-H460 cells assessed as accumulation at G1 phase at 5 uM after 24 hrs by propidium iodide staining-based flow cytometric analysis (reference value: 66.2 +/- 2.1%); type: functional
NCI-H460 [16] = experiment: Cell cycle arrest in human NCI-H460 cells assessed as accumulation at S phase at 5 uM after 24 hrs by propidium iodide staining-based flow cytometric analysis (reference value: 14.3 +/- 1.9%); type: functional
NCI-H460 [17] = experiment: Cell cycle arrest in human NCI-H460 cells assessed as accumulation at G1 phase at 10 uM after 24 hrs by propidium iodide staining-based flow cytometric analysis (reference value: 66.2 +/- 2.1%); type: functional
NCI-H460 [18] = experiment: Induction of apoptosis in human NCI-H460 cells assessed as accumulation at sub-G1 phase at 10 uM after 24 hrs by propidium iodide staining-based flow cytometric analysis (reference value: 0.9 +/- 0.3%); type: functional
NCI-H460 [19] = experiment: Induction of apoptosis in human NCI-H460 cells assessed as PARP cleavage after 24 hrs by Western blot analysis; type: functional, cell-based; procedure, shortened: as §4
Nucleic Acid [20] = experiment: Binding affinity to Escherichia coli pBR322 assessed as DNA unwinding at 10 to 100 uM after 12 hrs by ethidium bromide staining-based agarose gel electrophoresis; type: nucleic-acid assay; procedure, shortened: as §5
NCI-H460 [21] = experiment: Induction of apoptosis in human NCI-H460 cells assessed as cell shrinkage at 10 uM after 24 hrs by light microscopic analysis relative to control; type: functional, cell-based
Procedure, shortened: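 H460 cells exposed to DMSO or compound (1.0-10.0 μM) for 24 h at 37 °C, then photographed under a light microscope for morphology.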

| SMILES | GI50 (A549) [µM] | GI50 (RXF 393) [µM] | GI50 (HCT-116) [µM] | GI50 [1] [µM] | growth at 100 µM (SF-268) [%] | growth at 100 µM (NCI-H460 [2]) [%] | GI50 (U-251) [µM] | GI50 (CCRF-CEM) [µM] | growth at 100 µM (MCF7) [%] | GI50 (SK-MEL-5) [µM] | GI50 (NCI-H460 [3]) [µM] | GI50 (SR) [µM] | GI50 (IGROV-1) [µM] | GI50 (DU-145) [µM] | further results |
| --- | --- | --- | --- | --- | --- | --- | --- | --- | --- | --- | --- | --- | --- | --- | --- |
| COc1ccc2c(c1)/C(=N\O)c1c-2c(Nc2ccc(/C(C)=N/O)cc2)nc2ccccc12 | 1.45 | < 0.01 | 1.48 | 7.08 | 2 | 0 | 2.29 | 4.17 | 1 | 3.8 | 29.5 | 1.48 | 15.1 | 2.04 | – |
| COc1ccc2c(c1)/C(=N\O)c1c-2c(Nc2cccc(/C(C)=N/O)c2)nc2ccccc12 | 28.2 | 28.2 | 28.2 | 28.2 | 66 | 11 | 28.2 | 28.2 | 84 | 28.2 | – | 28.2 | 28.2 | 28.2 | – |
| COc1ccc2c(c1)C(=O)c1c-2c(Nc2cccc(C(C)=O)c2)nc2ccccc12 | 17.7 | 9.77 | 2.63 | 3.16 | 7 | 0 | 3.09 | 12.9 | 17 | 5.25 | 23.5 | 21.4 | 3.63 | 11.8 | – |
| COc1ccc2c(c1)C(=O)c1c-2c(Nc2ccc(C(C)=O)cc2)nc2ccccc12 | 39.8 | 39.8 | 39.8 | 39.8 | 11 | 18 | 39.8 | 39.8 | 61 | 39.8 | – | 39.8 | 39.8 | 39.8 | – |
| COc1ccc2c(c1)/C(=N\OC(C)=O)c1c-2c(Nc2ccc(/C(C)=N/OC(C)=O)cc2)nc2ccccc12 | 52.5 | 52.5 | 52.5 | 52.5 | 36 | 37 | 52.5 | 52.5 | 24 | 52.5 | – | 52.5 | 52.5 | 52.5 | – |
| COc1ccc2c(c1)C(=O)c1c-2c(NCCCN(C)C)nc2ccccc12 | 1.86 | – | 1.26 | 3.72 | 0 | 0 | 1.1 | 3.39 | 0 | 3.89 | 1.33 | 1.1 | 6.92 | 6.61 | Activity (NCI-H460 [4]): 28.1%; Activity (NCI-H460 [5]): 11.8%; Activity (NCI-H460 [6]): 21.5%; Activity (NCI-H460 [7]): 10.1%; Activity (NCI-H460 [8]): 8.2%; Activity (NCI-H460 [9]): 3.7%; Activity (NCI-H460 [10]): 58.1%; Activity (NCI-H460 [11]): Dose-dependent effect; Activity (NCI-H460 [12]): Dose-dependent effect; Activity (NCI-H460 [13]): 33.5%; Activity (Nucleic Acid [14]): inactive; Activity (NCI-H460 [15]): 49.2%; Activity (NCI-H460 [16]): 9.1%; Activity (NCI-H460 [17]): 41.4%; Activity (NCI-H460 [18]): 25.3%; Activity (NCI-H460 [19]): Dose-dependent effect; Activity (Nucleic Acid [20]): Active; Activity (NCI-H460 [21]): Active |
